pIC50: −log10 of the molar value.
Legend:
HL-60 [1] = experiment: In vitro growth inhibition against human leukemia HL-60 cell line; type: functional, cell-based
Outline: (§1)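 HL-60 cells were seeded at 5×10^4 cells/mL in RPMI 1640 with 10% heat-inactivated FBS, penicillin and streptomycin, at 37 °C in 5% CO2. Cells were exposed for 72 h to six or seven drug concentrations, run in duplicate. Viability was read by XTT-tetrazolium microculture absorbance, and IC50 was derived from median-effect plot analysis.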

Mus musculus [2] = experiment: […] anticancer activity against B6D2F-1 mice bearing P388 leukemia measured by the average body weight(g) after day 1 at an intravenous dose of 16(mg/kg).
Mus musculus [3] = experiment: […] anticancer activity against B6D2F-1 mice bearing P388 leukemia measured by the increase in lifespan at an intravenous dose of 22(mg/kg).; type: functional
Outline: (§2)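 Male B6D2F1 mice, 8 weeks old, 20–25 g. P388/0 ascites cells (0.2 mL, ascites:saline 1.10) were implanted iv on day 0, and the tumor grew in the liver. Drug was given iv by tail vein on days 1, 3, 5, 7 and 9 (Q2Dx5), with 4–5 mice per group. Survival time was scored as 8 a.m. (0.0), 1 p.m. (0.25) or 5 p.m. (0.5) deaths. %ILS was averaged against untreated controls, and toxic deaths were counted.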

Mus musculus [4] = experiment: […] anticancer activity against B6D2F-1 mice bearing P388 leukemia measured by the average weight change(g) after day 11 at an intravenous dose of 22(mg/kg).; type: functional
Outline: (§3)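 Male B6D2F1 mice (8 weeks old, 20–25 g) were implanted iv on day 0 with P388/0 ascites cells (0.2 mL; ascites:saline 1.10), which grew in the liver. Drug was given iv via the tail vein, Q2Dx5, on days 1, 3, 5, 7 and 9. Groups had 4–5 mice. Day 1 value is mean body weight; later days are weight change.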

HL-60 [5] = experiment: In vitro inhibition of human leukemic HL-60 cell growth in culture; type: functional, cell-based; outline: as §1
Mus musculus [6] = experiment: […] anticancer activity against B6D2F-1 mice bearing P388 leukemia measured by the average weight change(g) after day 11 at an intravenous dose of 16(mg/kg).; type: functional; outline: as §3
Mus musculus [7] = experiment: […] anticancer activity against B6D2F-1 mice bearing P388 leukemia measured by the Average survival time(days) at an intravenous dose of 22(mg/kg).; type: functional; outline: as §2
Mus musculus [8] = experiment: […] anticancer activity against B6D2F-1 mice bearing P388 leukemia measured by the increase in lifespan at an intravenous dose of 16(mg/kg)..; type: functional; outline: as §2
Mus musculus [9] = experiment: […] anticancer activity against B6D2F-1 mice bearing P388 leukemia measured by the average body weight(g) after day 1 at an intravenous dose of 30(mg/kg).
Mus musculus [10] = experiment: […] anticancer activity against B6D2F-1 mice bearing P388 leukemia measured by the average weight change(g) after day 7 at an intravenous dose of 22(mg/kg).; type: functional; outline: as §3
Mus musculus [11] = experiment: […] anticancer activity against B6D2F-1 mice bearing P388 leukemia measured by the average weight change(g) after day 9 at an intravenous dose of 22(mg/kg).; type: functional
Outline: (§4)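 Male B6D2F1 mice (8 weeks old, 20–25 g) were implanted iv on day 0 with P388/0 ascites cells (0.2 mL; ascites:saline = 1.10). Tumor grew in the liver. Drug was given iv via the tail vein, Q2Dx5, on days 1, 3, 5, 7 and 9. Body weight was recorded on days 1, 7, 9 and 11 and reported as the average change (g).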

Mus musculus [12] = experiment: […] anticancer activity against B6D2F-1 mice bearing P388 leukemia measured by the average weight change(g) after day 9 at an intravenous dose of 30(mg/kg).; type: functional; outline: as §4
Mus musculus [13] = experiment: […] anticancer activity against B6D2F-1 mice bearing P388 leukemia measured by the increase in lifespan at an intravenous dose of 30(mg/kg).; type: functional; outline: as §2
Mus musculus [14] = experiment: […] anticancer activity against B6D2F-1 mice bearing P388 leukemia measured by the average weight change(g) after day 7 at an intravenous dose of 16(mg/kg).; type: functional; outline: as §3
Mus musculus [15] = experiment: […] anticancer activity against B6D2F-1 mice bearing P388 leukemia measured by the average body weight(g) after day 1 at an intravenous dose of 22(mg/kg).
Mus musculus [16] = experiment: […] anticancer activity against B6D2F-1 mice bearing P388 leukemia measured by the average weight change(g) after day 9 at an intravenous dose of 16(mg/kg).; type: functional; outline: as §4
Mus musculus [17] = experiment: […] anticancer activity against B6D2F-1 mice bearing P388 leukemia measured by the average weight change(g) after day 7 at an intravenous dose of 30(mg/kg).; type: functional; outline: as §4
Mus musculus [18] = experiment: […] anticancer activity against B6D2F-1 mice bearing P388 leukemia measured by the Average survival time(days) at an intravenous dose of 30(mg/kg).; type: functional; outline: as §2
Mus musculus [19] = experiment: […] anticancer activity against B6D2F-1 mice bearing P388 leukemia measured by the average survival time(days) at an intravenous dose of 16(mg/kg)..; type: functional; outline: as §2
Mus musculus [20] = experiment: […] anticancer activity against 4 B6D2F-1 mice bearing P388 leukemia measured by the toxicity death at an intravenous dose of 30(mg/kg).; type: organism-based; conditions: in vivo; outline: as §2
Mus musculus [21] = experiment: […] anticancer activity against B6D2F-1 mice bearing P388 leukemia measured by the average weight change(g) after day 11 at an intravenous dose of 30(mg/kg).; type: functional; outline: as §3
Mus musculus [22] = experiment: […] anticancer activity against 5 B6D2F-1 mice bearing P388 leukemia measured by the toxicity death at an intravenous dose of 16(mg/kg)..; type: organism-based; conditions: in vivo; outline: as §2
Mus musculus [23] = experiment: […] anticancer activity against 5 B6D2F-1 mice bearing P388 leukemia measured by the toxicity death at an intravenous dose of 22(mg/kg).; type: organism-based; conditions: in vivo; outline: as §2
Mus musculus [24] = experiment: […] anticancer activity against B6D2F-1 mice bearing P388 leukemia measured by the increase in lifespan(%) at an intravenous dose of 8(mg/kg)..; type: functional; outline: as §2
Mus musculus [25] = experiment: […] anticancer activity against B6D2F-1 mice bearing P388 leukemia measured by the Average survival time(day+/-SD) at an intravenous dose of 12(mg/kg).; type: functional; outline: as §2
Mus musculus [26] = experiment: […] anticancer activity against B6D2F-1 mice bearing P388 leukemia measured by the average weight change(g) after day 7 at an intravenous dose of 12(mg/kg).; type: functional; outline: as §3
Mus musculus [27] = experiment: […] anticancer activity against B6D2F-1 mice bearing P388 leukemia measured by the average weight change(g) after day 7 at an intravenous dose of 18(mg/kg).; type: functional; outline: as §3
Mus musculus [28] = experiment: […] anticancer activity against B6D2F-1 mice bearing P388 leukemia measured by the average weight change(g) after day 11 at an intravenous dose of 12(mg/kg).; type: functional; outline: as §3
Mus musculus [29] = experiment: […] anticancer activity against B6D2F-1 mice bearing P388 leukemia measured by the increase in lifespan(%) at an intravenous dose of 12(mg/kg).; type: functional; outline: as §2
Mus musculus [30] = experiment: […] anticancer activity against B6D2F-1 mice bearing P388 leukemia measured by the average survival time(day+/-SD) at an intravenous dose of 8(mg/kg)..; type: functional; outline: as §2
Mus musculus [31] = experiment: […] anticancer activity against B6D2F-1 mice bearing P388 leukemia measured by the average body weight(g) after day 1 at an intravenous dose of 12(mg/kg).
Mus musculus [32] = experiment: […] anticancer activity against B6D2F-1 mice bearing P388 leukemia measured by the average body weight(g) after day 1 at an intravenous dose of 18(mg/kg).
Mus musculus [33] = experiment: […] anticancer activity against B6D2F-1 mice bearing P388 leukemia measured by the average body weight(g) after day 1 at an intravenous dose of 8(mg/kg).
Mus musculus [34] = experiment: […] anticancer activity against B6D2F-1 mice bearing P388 leukemia measured by the average weight change(g) after day 9 at an intravenous dose of 12(mg/kg).; type: functional; outline: as §4
Mus musculus [35] = experiment: […] anticancer activity against B6D2F-1 mice bearing P388 leukemia measured by the average weight change(g) after day 7 at an intravenous dose of 8(mg/kg).; type: functional; outline: as §4
Mus musculus [36] = experiment: […] anticancer activity against B6D2F-1 mice bearing P388 leukemia measured by the average weight change(g) after day 9 at an intravenous dose of 8(mg/kg).; type: functional; outline: as §4
Mus musculus [37] = experiment: […] anticancer activity against B6D2F-1 mice bearing P388 leukemia measured by the Average survival time(day+/-SD) at an intravenous dose of 18(mg/kg).; type: functional; outline: as §2
Mus musculus [38] = experiment: […] anticancer activity against B6D2F-1 mice bearing P388 leukemia measured by the average weight change(g) after day 11 at an intravenous dose of 8(mg/kg).; type: functional; outline: as §3
Mus musculus [39] = experiment: […] anticancer activity against B6D2F-1 mice bearing P388 leukemia measured by the increase in lifespan(%) at an intravenous dose of 18(mg/kg).; type: functional; outline: as §2

CCOC(=O)Nc1cc(CO)cc(Nc2c3cccc(C)c3nc3c(C(=O)NCCN(C)C)cccc23)c1
pIC50 (HL-60 [1]): 8.64

Nc1cc(CO)cc(Nc2c3ccccc3nc3ccccc23)c1
Body weight (Mus musculus [2]): 23.3 g | Increase in life-span (Mus musculus [3]): 230% | Average weight change (Mus musculus [4]): -2.8 g | pIC50 (HL-60 [5]): 7.57 | Average weight change (Mus musculus [6]): -2.1 g | Average survival (Mus musculus [7]): 21.1 days | Increase in life-span (Mus musculus [8]): 133% | Body weight (Mus musculus [9]): 22.6 g | Average weight change (Mus musculus [10]): -1.3 g | Average weight change (Mus musculus [11]): -1.5 g | Average weight change (Mus musculus [12]): -0.1 g | Increase in life-span (Mus musculus [13]): 240% | Average weight change (Mus musculus [14]): 0.8 g | Body weight (Mus musculus [15]): 23.8 g | Average weight change (Mus musculus [16]): -0.5 g | Average weight change (Mus musculus [17]): 0.2 g | Average survival (Mus musculus [18]): 21.8 days | Average survival (Mus musculus [19]): 14.9 days | Toxicity related death (Mus musculus [20]): 0 | Average weight change (Mus musculus [21]): -0.2 g | Toxicity related death (Mus musculus [22]): 0 | Toxicity related death (Mus musculus [23]): 0

COc1cc(NS(C)(=O)=O)ccc1Nc1c2ccccc2nc2ccccc12 [AMSACRINE]
Increase in life-span (Mus musculus [24]): 91% | Average survival (Mus musculus [25]): 14.1 days | Average weight change (Mus musculus [26]): -0.7 g | Average weight change (Mus musculus [27]): -4.3 g | Average weight change (Mus musculus [28]): -3.2 g | Increase in life-span (Mus musculus [29]): 120% | Average survival (Mus musculus [30]): 12.2 days | Body weight (Mus musculus [31]): 22.7 g | Body weight (Mus musculus [32]): 24.5 g | Body weight (Mus musculus [33]): 22.8 g | Average weight change (Mus musculus [34]): -1.4 g | Average weight change (Mus musculus [35]): 0.1 g | Average weight change (Mus musculus [36]): -2.1 g | Average survival (Mus musculus [37]): 7.6 days | Average weight change (Mus musculus [38]): -3.8 g | Increase in life-span (Mus musculus [39]): 19%
